Assay outcomes as filed in PubChem BioAssay.
In the library only some 1.9% were active in any assay of this set; here they are far more common.
Neddylation inh: inhibitors of human cullin neddylation; 360,000 tested, 0.58% active; TR-FRET cullin neddylation, biochemical; inhibition, % at 25 µM; P61081+Q13564; AID 651699; in the data active = inhibition above about 36%
SR-BI HDL uptake: blocks mouse SR-BI lipid uptake from DiI-HDL; AID 488896; Q61009; ldlA[mSR-BI] CHO cells, DiI-HDL uptake fluorescence, 3 h; 320,000 tested, 0.96% active; inhibition, % at 12.5 µM;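 active = mean replicate inhibition of at least 70% and a set share of replicates each scoring 70 or more; inconclusive = meets just one of the two criteria; inactive = fails both criteria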;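 also: 0% = median of neutral control wells and 100% = median of positive control wells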
Target sequence (Q61009 whole entry, looked up): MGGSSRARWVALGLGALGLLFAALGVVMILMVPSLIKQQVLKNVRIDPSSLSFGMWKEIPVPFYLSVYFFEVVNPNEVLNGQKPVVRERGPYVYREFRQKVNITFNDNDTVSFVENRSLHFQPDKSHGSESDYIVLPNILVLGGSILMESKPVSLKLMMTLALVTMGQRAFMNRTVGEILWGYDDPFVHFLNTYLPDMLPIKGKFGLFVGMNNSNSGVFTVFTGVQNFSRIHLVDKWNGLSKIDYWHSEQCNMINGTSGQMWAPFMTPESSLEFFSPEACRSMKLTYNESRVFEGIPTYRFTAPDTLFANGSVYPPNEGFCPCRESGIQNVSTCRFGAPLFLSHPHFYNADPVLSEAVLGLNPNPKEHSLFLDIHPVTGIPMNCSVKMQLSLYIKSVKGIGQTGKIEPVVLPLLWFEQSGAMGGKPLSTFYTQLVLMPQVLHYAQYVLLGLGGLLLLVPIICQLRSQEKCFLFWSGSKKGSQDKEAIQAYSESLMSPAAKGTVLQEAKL
SR-BI DiI-HDL act: activators of SR-BI mediated HDL lipid uptake | CHO ldlA[mSR-BI] cells, DiI-HDL uptake fluorescence, 3 h; 100 = double the neutral-control signal | activation, % at 12.5 µM | 320,000 tested, 0.096% active;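 active = mean replicate activation of at least 60% and every replicate at or above 60%; inconclusive = mean or all-replicate condition met, but not both; inactive = mean below 60% and not all replicates reaching 60%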;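 also: 0% = median plate neutral-control signal and 100% = twice that signal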
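system = CHO ldlA[mSR-BI] cells, LDL receptor-null, SR-BI overexpressing | medium = Ham's F12 with 0.5% BSA, HEPES 25 mM, pH 7.4 | probe or stimulus = DiI-HDL 10 µg/mL | compound dosing = single-point compound dose | incubation = compound exposure 3 h, 37 °C | technique = DiI fluorescence, bottom read | read-out = cell-associated DiI fluorescence as measure of HDL uptake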
UBC13 inh: inhibitors of human UBC13 polyubiquitin chain formation | 330,000 tested, 0.47% active | TR-FRET | P61088 | inhibition, % at 20 µM; in the data active = inhibition above about 45%, passing the limit was not always enough; inconclusive = no clear call, values can overlap the other calls
Target sequence (P61088 whole entry, looked up): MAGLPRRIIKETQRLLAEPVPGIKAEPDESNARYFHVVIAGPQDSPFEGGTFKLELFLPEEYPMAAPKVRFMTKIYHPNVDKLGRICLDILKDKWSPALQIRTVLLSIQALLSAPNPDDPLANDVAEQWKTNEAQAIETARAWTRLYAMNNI
DiI quench: DiI fluorescence quenching in cell-free counter-screen | shares compounds with SR-BI HDL uptake | cell-free DiI-HDL fluorescence quenching, 30 min | AC50, µM (series often up to 35 µM), for inactives: at the highest dose activity change, negative = quenching | 470 tested, 20% active;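 active = quenching, a falling signal, with AC50 below a set limit tied to the top valid dose, actives reach about 32 µM in these data; inconclusive = no clear call, values can overlap the other calls; inactive = rising signal, and the rest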
* hit, by the source's call; ? = inconclusive; · = not tested or not shown.

SMILES	Neddylation inh	SR-BI HDL uptake	SR-BI DiI-HDL act	UBC13 inh	DiI quench
COc1cccc(COC(=O)C(Cc2ccccc2)NC(=O)c2ccco2)c1 (stereo not given)	-3.2	·	·	·	·
O=C(CCc1ccccc1)NCCc1ccc(F)cc1	3.4	-18.7	18.7	0.6	·
COCCNC(=O)Cn1cnc2c(cnn2-c2ccc(C)cc2)c1=O	24.3	·	·	-1.7	·
CCNc1nc(Cl)nc(-c2cn(-c3ccccc3)c3ccccc23)n1	18.6	72.1*	-72.1	-5.1	3.5%
O=C(Nc1ccc(N2CCOCC2)cc1)c1cc2c(s1)CCCC2	6.2	100.4*	-100.4	2.0	16.5µM*
CC1(C(=O)Nc2cccc(C(F)(F)F)c2)Cc2c(-c3ccc4c(c3)OCO4)ccnc2O1 (stereo not given)	28.4	·	·	·	·
N#Cc1ccc(C(=O)N2CCC3CC2c2cc(-c4ccccc4)ccc23)cc1 (stereo not given)	3.8	5.2	-5.2	·	-3.4%
CNc1cnn(-c2ccc(C)cc2)c(=O)c1Sc1ccc(C)cc1	-110.6	70.0*	-70.0	-3.6	1.1%
CC(C)C(=O)Nc1sc2c(c1-c1nc3ccccc3[nH]1)CCCC2	·	101.2*	-101.3	-1.9	21.5µM*
COc1ccc(-c2coc3c(C(=O)N4CCN(C)CC4)cccc23)c(C)c1	-1.8	·	·	·	·
C=C(CN(C)C)C(=O)c1ccc(OC2OC(COC(C)=O)C(OC(C)=O)C(OC(C)=O)C2OC(C)=O)cc1 (stereo not given)	0.7	93.5*	-93.5	·	-0.8%
CC(=O)c1c(C)[nH]c(C(=O)OCc2nc3ccsc3c(=O)[nH]2)c1C	3.8	71.1*	-71.1	-1.0	-6.0%
CCOC(=O)N1CCN(C(=S)NC(=O)c2ccc(Br)cc2)CC1	1.9	-2.0	2.0	-4.3	·
O=C(C1=COCCO1)N(Cc1nnc(-c2ccccc2Cl)o1)C1CC1	-3.0	?	-75.3	8.6	-3.2%
CC(=O)c1cc(C#N)c(SCc2ccccc2C#N)nc1C	-8.1	74.7*	-74.7	0.5	-1.0%
O=C(CCCn1nnnc1CN1CCOCC1)N1CCC(c2ccc(F)cc2)C1 (stereo not given)	-2.2	-10.0	10.0	-3.0	·
CC(=O)Nc1c(I)c(C(=O)N[C@H]2C(O)O[C@H](CO)[C@@H](O)[C@@H]2O)c(I)c(N(C)C(C)=O)c1I (stereo not given in full)	-7.4	-1.2	1.2	-9.6	-1.1%
CN(C)S(=O)(=O)N1CCN(C(=O)N(c2ccccc2)c2ccccc2)CC1	-0.5	?	-70.3	2.9	-1.9%
O=C(COC(=O)/C=C/c1cccc(Br)c1)NCc1ccco1	-2.2	6.3	-6.3	1.5	·
CC(C)=CCc1c2c(c3occ(-c4ccc(O)c(O)c4)c(=O)c3c1O)C=CC(C)(C)O2	6.3	130.9*	-130.9	·	0.809µM*
CCOc1ccc2c(c1)-c1c(ssc1=S)C(C)(C)N2C(=O)c1ccco1	-13.7	73.5*	-73.5	-26.4	30.7µM*
Cc1ccccc1C(=O)N1CCC(n2nccc2NC(=O)CCOc2ccccc2)CC1	10.3	10.8	-10.8	-4.0	·
CC(C)c1nnc(NC(=O)CCC(=O)N2CCN(C3c4ccccc4-c4ccccc43)CC2)s1	-3.2	?	-73.1	-0.9	-2.5%
COc1ccc(/C=N/NC(=O)c2ccoc2C)cc1OC	-8.6	-9.2	9.2	-22.5	·
CCOC(=O)C(=O)Nc1nc(-c2ccc3c(c2)CCN3C(=O)C2CC2)c(C)s1	-32.4	56.1	-56.1	-5.8	-10.9%
SMILES	Neddylation inh	SR-BI HDL uptake	SR-BI DiI-HDL act	UBC13 inh	DiI quench
COc1ccc(-c2nc(-c3ccc4c(c3)OCO4)[nH]c2-c2ccc(OC)cc2)cc1	·	105.3*	-105.3	1.2	2.67µM*
CC(C)(C)OC(=O)[C@H](Cc1ccccc1)NC(=O)c1nc[nH]c1C(=O)N1CCNCC1	-18.9	-11.5	11.5	13.0	·
COc1ccc2c(c1)-c1c(ssc1=S)C(C)(C)N2C(=O)CSC1=NCCS1	-12.7	24.3	-24.3	-5.6	·
O=C(c1cccc(Cl)c1)N1CCC2CC1c1cc(-c3ccccc3)ccc12 (stereo not given)	7.9	13.0	-13.0	·	-5.2%
O=C(Nc1cccc(S(=O)(=O)N2CCOCC2)c1)C1CCN(S(=O)(=O)c2ccccc2)CC1	4.7	?	-76.1	15.0	6.0%
COc1ccc(-c2nnc(SCC(=O)Nc3ncc(C(F)(F)F)cc3Cl)n2CC(C)C)cc1	5.3	25.0	-25.0	-1.0	-5.6%
CCOC(=O)C1=CN(c2cccc(F)c2)C=C(C(=O)OCC)C1c1cc(OC)c(O)c([N+](=O)[O-])c1	-47.6	-1.7	1.7	-39.5	7.72µM*
Cc1cc(C)nc(NNS(=O)(=O)c2c(F)cc(F)cc2Br)n1	-4.1	0.5	-0.5	-19.8	·
CCOC(=O)Nc1ccc2c(c1)N(C(=O)C(C)N1CCCC1)c1ccccc1CC2 (stereo not given)	8.4	-16.3	16.3	3.0	-0.8%
O=C(NCc1ccc(F)c(F)c1)C1Cc2c(-c3ccc4c(c3)OCO4)ccnc2O1 (stereo not given)	-45.9	·	·	·	·
CCN(CC)C(=O)Cn1c(=O)n(CC(=O)N2CCCCC2)c(=O)c2sccc21	4.1	-5.3	5.3	-0.3	·
COc1ccc(OC)c(Nc2ccc(Nc3cc(OC)ccc3OC)nn2)c1	-13.9	85.9*	-85.9	-1.1	5.09µM*
Cc1ccc(NC(=O)c2cc(S(=O)(=O)N3CCOCC3)c(Br)s2)cc1	-8.1	?	-72.8	-4.2	2.8%
c1ccc(-c2cn(-c3ccccc3)c3ncnc(N4CCCCC4)c23)cc1	21.8	16.8	-16.8	-2.7	·
N#CCCN(C(=O)COC(=O)CCc1c[nH]c2ccccc12)c1ccc(F)cc1	1.2	-15.8	15.8	-2.1	-12.7%
CN(CC(=O)Nc1ccccc1Br)C(=O)c1cccn1C	5.6	-9.3	9.3	3.3	·
CCn1c(SCC(=O)Nc2ccc(OC)c(S(=O)(=O)N3CCCCC3)c2)nnc1C1CC1	16.6	8.0	-8.0	-4.5	·
COCOc1ccc(-c2ncc(OCCN3CCCC3=O)nc2NC(=O)c2cc3ccccc3s2)cc1	-14.0	·	·	·	·
CC(=O)NC(c1cccs1)c1cc([N+](=O)[O-])c2cccnc2c1O (stereo not given)	-36.0	-25.8	25.8	·	·
COc1ccc(CN(C)C(=O)COC(=O)c2ccc(-c3ccccc3)cc2)c(OC)c1OC	8.0	6.0	-6.0	-1.5	·
O=C(Nc1ccccc1N1CCOCC1)c1cc2c(s1)CCCCC2	-19.6	56.6	-56.6	-15.9	·
COC(=O)C1C(=O)c2c([nH]c(C(=O)OC3CCCC3C)c2C)CC1C (stereo not given)	9.7	36.7	-36.7	12.9	-0.8%
CC(C)C[C@H]1CN(CCCC[C@H]2CNC(=O)C(=O)N2CC2CCCCC2)C(=O)C(=O)N1CCc1ccc(O)cc1	0.6	·	·	·	·
c1ccc(COn2c(-c3ccccc3)nc3c2CCc2nonc2-3)cc1	-1.0	?	-70.5	-2.8	0.8%
NC(Cc1ccc(C(F)(F)F)cc1)c1csc(Nc2cc(NCc3ccco3)ncn2)n1 (stereo not given)	-7.7	·	·	·	·
